The test system of one series is HepG2. The series is described as follows: Cytotoxicity against human HepG2 cells assessed as cell viability at 10 uM after 72 hrs by MTS assay in presence of 10% fetal calf serum relative to control. Type of series: functional. To be noted: HepG2, 72 h, read-out: Activity.
The next series deals with MDA-MB-231. Nature of the series: Cytotoxicity against human MDA-MB-231 cells assessed as cell viability at 10 uM after 72 hrs by MTS assay in presence of 10% fetal calf serum relative to control. The class given is functional. Particulars: MDA-MB-231, 72 h, read-out: Activity. Put shortly:
(§1)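 Cells were grown in RPMI with L-glutamine, 10% FCS, penicillin/streptomycin and fungizone at 37 °C under 5% CO2. Wells were seeded with 1900 cells for MCF-7 or 1300 cells for MDA-MB-231. After 24 h, compound was added from a 10 mM DMSO stock (final DMSO 1%) for 72 h, with DMSO-only controls. Viable cells were read by MTS at 490 nm and expressed as % of untreated. Mean ± SEM, N = 3.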

In the next series the test system is MCF7. Nature of the series: Cytotoxicity against human MCF7 cells assessed as cell viability at 10 uM after 72 hrs by MTS assay in presence of 10% fetal calf serum relative to control. Type of series: functional. To be noted: MCF7, 72 h, read-out: Activity. Put shortly: as §1
The subject of another series is PC-3. The series is described as follows: Cytotoxicity against human PC3 cells assessed as cell viability at 10 uM after 72 hrs by MTS assay in presence of 10% fetal calf serum relative to control. To be noted: PC-3, 72 h, read-out: Activity. The class given is functional.
Series [1] is described as follows: Cytotoxicity against human MiaPaCa cells assessed as cell viability at 10 uM after 72 hrs by MTS assay in presence of 10% fetal calf serum relative to control. To be noted: MIA PaCa-2, 72 h, read-out: Activity. The class given is functional.
The nature of series [2]: Cytotoxicity against human MDA435 cells assessed as cell viability at 10 uM after 72 hrs by MTS assay in presence of 10% fetal calf serum relative to control. Particulars: MDA-MB-435, 72 h, read-out: Activity. The class given is functional.
For the next series, the system named is LNCaP. The series is described as follows: Cytotoxicity against human LNCAP cells assessed as cell viability at 10 uM after 72 hrs by MTS assay in presence of 10% fetal calf serum relative to control. The class given is functional. To be noted: read-out: Activity.
The test system of the next series is HCT-116. Nature of the series: Cytotoxicity against human HCT116 cells assessed as cell viability at 10 uM after 72 hrs by MTS assay in presence of 10% fetal calf serum relative to control. The class given is functional. Particulars: HCT-116, 72 h, read-out: Activity.
Series [3] can be described thus: Cytotoxicity against human hepatocytes assessed as cell viability at 100 uM after 90 mins by MTT assay relative to control. Type of series: cell-based, Hepatocyte. To be noted: read-out: Activity. Put shortly: (§2)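 Cryopreserved human hepatocytes were plated at 0.1 × 10⁶ cells/well and exposed to compound for 90 min. MTT was then added for 30 min at 37 °C, plates were centrifuged, and formazan was dissolved in DMSO. Absorbance was read at 595 nm. Surviving cells are expressed as % of non-treated cells ± SEM.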

Series [4] in a line: Cytotoxicity against human hepatocytes assessed as cell viability at 200 uM after 90 mins by MTT assay relative to control. Type of series: cell-based, Hepatocyte. To be noted: read-out: Activity. Put shortly:
as §2

Consider `O=C1S/C(=C\c2ccccc2)C(=O)N1Cc1ccccc1`, for which the viability at 10 µM in the series on HepG2 was 85%; in the series on MDA-MB-231 it was 81.6%; with MCF7, 95.6%; in the series with PC-3 it was 82.4%; in [1], 88.8%; in series [2] it was 89.9%. The viability at 10 µM is 90.8% in the series with LNCaP and 85.4% with HCT-116.

Turning to `Cc1c(C)c2c(c(C)c1OC(=O)CCCCCCCNC(=O)OC(C)(C)C)CCC(C)(COc1ccc(/C=C3\SC(=O)NC3=O)cc1)O2` (stereo not drawn), the viability at 10 µM in the series on HepG2 came out at 18.4%; in the series on MDA-MB-231, 42.2%; in the series with MCF7 it was 62.5%; in the series on PC-3 it was 62%; in [1] it was 53.8%; in series [2], 51.5%. The values for the viability at 10 µM with LNCaP and in the series with HCT-116 were 21.1% and 37%, respectively. Also, in series [3], the viability at 1.5 h, 100 µM was found to be 79.3%. The viability at 1.5 h, 200 µM in series [4] is 74.7%.

In the case of `CC1(CN2C(=O)S/C(=C\c3cc(Br)c(O)c(Br)c3)C2=O)CCCCC1`, the viability at 10 µM in the series with HepG2 is 25.8%; with MDA-MB-231 it was 46.9%; in the series with MCF7, 23.8%; in the series with PC-3, 52.9%; in [1] it was 34.7%; in series [2], 30.6%. For the same compound, the viability at 10 µM in the series on LNCaP amounted to 18.8%; with HCT-116, 13%. For the same compound, the viability at 1.5 h, 100 µM in [3] was 42.1%. Moreover, in [4], the viability at 1.5 h, 200 µM came out at 30.3%.

As for `O=C1S/C(=C\c2ccc(O)cc2)C(=O)N1Cc1ccccc1`, the viability at 10 µM with HepG2 is 54.5%; in the series on MDA-MB-231, 24.5%; with MCF7, 43.9%; in the series with PC-3 it was 65.8%; in series [1], 25.6%; in series [2], 30.9%. For the same compound, the viability at 10 µM is 77.6% in the series on LNCaP and 29.8% with HCT-116. The viability at 1.5 h, 100 µM in series [3] came to 40.8%. Moreover, the viability at 1.5 h, 200 µM in series [4] came to 18%.

Regarding `O=C1S/C(=C\c2ccc(Cl)cc2)C(=O)N1Cc1ccccc1`, the viability at 10 µM turned out to be 79.3% in the series on HepG2; 73% with MDA-MB-231; 100% in the series with MCF7; 95.5% in the series with PC-3; 88.3% in series [1]; 88.8% in [2]. Further, the values for the viability at 10 µM with LNCaP and in the series on HCT-116 were 85.5% and 84%, respectively.

On to `O=C1S/C(=C\c2ccc([N+](=O)[O-])cc2)C(=O)N1Cc1ccccc1`, for which the viability at 10 µM came out at 79.4% in the series with HepG2; 64.6% in the series with MDA-MB-231; 80.2% with MCF7; 72.3% with PC-3; 84.9% in series [1]; 86% in series [2]. The viability at 10 µM in the series with LNCaP worked out at 77.9%; in the series with HCT-116, 93.9%.

Consider `COc1ccc(/C=C2\SC(=O)N(Cc3ccccc3)C2=O)cc1`, for which the viability at 10 µM in the series with HepG2 was found to be 87.9%; with MDA-MB-231, 89.5%; with MCF7 it was 100%; with PC-3, 91.4%; in [1], 99.3%; in series [2], 92.7%. Besides, the figures for the viability at 10 µM in the series with LNCaP and in the series with HCT-116 were 100% and 82.1%, respectively.

As to `COc1cc(/C=C2\SC(=O)N(Cc3ccccc3)C2=O)cc(OC)c1OC`, the viability at 10 µM with HepG2 is 63.8%; in the series on MDA-MB-231, 51.5%; in the series on MCF7 it was 74.7%; with PC-3, 67.9%; in [1], 69.8%; in [2], 78.8%. For the same compound, the figures for the viability at 10 µM in the series with LNCaP and in the series on HCT-116 were 76.2% and 55.9%, respectively.

`O=C1S/C(=C\c2ccc(O)cc2)C(=O)N1C/C=C/c1ccccc1`: the viability at 10 µM in the series with HepG2 amounted to 41.3%; in the series with MDA-MB-231 it was 8.7%; in the series on MCF7 it was 35%; in the series with PC-3 it was 57.1%; in series [1], 16.2%; in [2] it was 18.3%. The viability at 10 µM in the series with LNCaP came to 63.4%; in the series with HCT-116 it was 17.4%. For the same compound, the viability at 1.5 h, 100 µM in series [3] was 88.8%. The viability at 1.5 h, 200 µM in [4] stood at 62.7%.

Take `CC(C)(C)OC(=O)c1ccccc1-c1ccc(CN2C(=O)S/C(=C\c3ccc(O)cc3)C2=O)cc1`: the viability at 10 µM in the series with HepG2 turned out to be 22.8%; in the series with MDA-MB-231 it was 51.9%; in the series on MCF7 it was 80.3%; in the series on PC-3 it was 49.9%; in series [1] it was 59.9%; in [2] it was 66.8%. In addition, the figures for the viability at 10 µM in the series with LNCaP and in the series with HCT-116 were 32.4% and 61.6%, respectively.

With `O=C(O)c1ccccc1-c1ccc(CN2C(=O)S/C(=C\c3ccc(O)cc3)C2=O)cc1`, the viability at 10 µM with HepG2 stood at 89.8%; in the series with MDA-MB-231, 94.9%; in the series with MCF7, 99.6%; in the series with PC-3, 95.6%; in series [1] it was 99.3%; in series [2], 100%. In addition, the viability at 10 µM with LNCaP was 90.1%; in the series on HCT-116, 97.6%.

Regarding `Cc1c(C)c2c(c(C)c1O)CCC(C)(/C=C1\SC(=O)N(Cc3ccccc3)C1=O)O2` (racemic), the viability at 10 µM in the series on HepG2 was 71.5%; in the series with MDA-MB-231, 88%; in the series with MCF7, 94.2%; in the series with PC-3 it was 83.4%; in [1], 80.7%; in series [2], 75.7%. For the same compound, the viability at 10 µM in the series on LNCaP came out at 84.6%; with HCT-116, 81%.

Take `Cc1c(C)c2c(c(C)c1O)CCC(C)(COc1ccc(/C=C3\SC(=O)N(Cc4ccccc4)C3=O)cc1)O2` (racemic): the viability at 10 µM is 63.2% in the series with HepG2; 76.4% in the series on MDA-MB-231; 85.3% in the series with MCF7; 100% in the series on PC-3; 100% in series [1]; 88.7% in series [2]. In addition, the viability at 10 µM in the series with LNCaP amounted to 85.7%; in the series on HCT-116, 43%.

Take `CCOC(=O)C1(C)CCc2c(C)c(/C=C3\SC(=O)N(Cc4ccccc4)C3=O)c(C)c(C)c2O1` (racemic): the viability at 10 µM in the series with HepG2 turned out to be 69.2%; with MDA-MB-231, 68.8%; in the series with MCF7 it was 97.2%; in the series with PC-3 it was 98.3%; in series [1], 86%; in series [2] it was 81.4%. The viability at 10 µM with LNCaP is 87.5%; in the series with HCT-116, 88%.

Regarding `Cc1c(C)c2c(c(C)c1OC(=O)OC(C)(C)C)CCC(C)(/C=C1\SC(=O)N(Cc3ccccc3)C1=O)O2` (racemic), the viability at 10 µM in the series with HepG2 is 76.3%; with MDA-MB-231, 75.4%; in the series with MCF7 it was 76.5%; with PC-3, 82.4%; in series [1], 75.3%; in [2], 67.6%. In addition, the viability at 10 µM with LNCaP amounted to 96.2%; in the series on HCT-116 it was 90.5%.

Values taken from ChEMBL document CHEMBL3297735, “Optimization of troglitazone derivatives as potent anti-proliferative agents: towards more active and less toxic compounds” (Eur J Med Chem, 2014).
